Reference: ChEMBL document CHEMBL1126828, “Structure-activity relationships of trans-3,4-dimethyl-4-(3-hydroxyphenyl)piperidine antagonists for mu- and kappa-opioid receptors” (J Med Chem, 1993)

Experiments:
[1] = molecular target: Kappa-type opioid receptor (Mus musculus) (UniProt P33534); assay: Antagonism of opioid analgesia using a mouse writhing model to block U-50,488 ([…]) induced kappa-opioid receptor subcutaneously; assay type: functional, organism-based
[2] = molecular target: Kappa-type opioid receptor (Rattus norvegicus) (UniProt P34975); assay: Tested for the antagonism of kappa opioid receptor diuresis at a dose of 0.08 mg/kg subcutaneously; assay type: functional, organism-based; design: dose 0.08 mg/kg
Kappa-type opioid receptor (Rattus norvegicus), sequence (P34975 whole entry): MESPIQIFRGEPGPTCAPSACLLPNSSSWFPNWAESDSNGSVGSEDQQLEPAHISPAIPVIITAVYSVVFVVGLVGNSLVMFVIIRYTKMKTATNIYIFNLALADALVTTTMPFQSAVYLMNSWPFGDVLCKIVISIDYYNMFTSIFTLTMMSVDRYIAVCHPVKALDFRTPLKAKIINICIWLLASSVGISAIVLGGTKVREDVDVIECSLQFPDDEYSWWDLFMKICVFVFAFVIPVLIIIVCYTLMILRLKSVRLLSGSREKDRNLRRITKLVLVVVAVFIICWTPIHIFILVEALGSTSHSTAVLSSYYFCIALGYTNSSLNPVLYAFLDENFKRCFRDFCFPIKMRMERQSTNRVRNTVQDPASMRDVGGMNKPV
Method in brief: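 Male Long-Evans hooded rats (350-500 g), bremazocine HCl 0.08 mg/kg sc to induce diuresis, test antagonist sc at once on opposite side; metabolism cages, urine volume at 2 and 5 h. Three rats per dose, doses varied 2-fold; AD50 = dose halving 5-h urination.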

Mu-type opioid receptor [3] = molecular target: T1, Mu-type opioid receptor (Rattus norvegicus, UniProt P33535); assay: Binding affinity towards mu opioid receptor by displacement of [3H]NAL from rat brain homogenates; assay type: tissue-based
T1 sequence (P33535 whole entry): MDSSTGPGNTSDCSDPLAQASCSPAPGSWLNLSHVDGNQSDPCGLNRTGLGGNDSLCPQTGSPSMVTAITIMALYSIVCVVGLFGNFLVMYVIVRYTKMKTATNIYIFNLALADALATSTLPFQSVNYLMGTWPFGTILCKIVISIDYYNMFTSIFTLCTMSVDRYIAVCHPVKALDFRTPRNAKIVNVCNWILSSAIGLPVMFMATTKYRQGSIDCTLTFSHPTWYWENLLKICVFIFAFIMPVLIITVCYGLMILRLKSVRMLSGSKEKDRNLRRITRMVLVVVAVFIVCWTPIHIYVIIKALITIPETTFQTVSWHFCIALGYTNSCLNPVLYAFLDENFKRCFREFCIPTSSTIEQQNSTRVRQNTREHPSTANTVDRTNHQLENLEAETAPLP

[4] = molecular target: Mu-type opioid receptor (Mus musculus) (UniProt P42866); assay: Antagonism of opioid analgesia using a mouse writhing model to block morphine ([…]) induced mu-opioid receptor (subcutaneously dosed); assay type: functional, organism-based
Mu-type opioid receptor (Mus musculus), sequence (P42866 whole entry): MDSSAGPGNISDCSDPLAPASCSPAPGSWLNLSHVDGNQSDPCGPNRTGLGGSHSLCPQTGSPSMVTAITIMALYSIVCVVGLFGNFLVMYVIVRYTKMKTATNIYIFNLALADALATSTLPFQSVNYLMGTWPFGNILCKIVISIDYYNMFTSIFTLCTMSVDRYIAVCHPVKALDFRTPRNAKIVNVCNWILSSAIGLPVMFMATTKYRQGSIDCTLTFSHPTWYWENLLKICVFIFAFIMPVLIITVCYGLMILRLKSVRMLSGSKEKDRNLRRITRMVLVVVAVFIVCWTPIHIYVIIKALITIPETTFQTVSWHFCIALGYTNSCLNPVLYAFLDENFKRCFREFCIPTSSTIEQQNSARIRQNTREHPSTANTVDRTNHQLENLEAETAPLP

Mu-type opioid receptor [5] = molecular target: T1, Mu-type opioid receptor; assay: Binding affinity towards mu-opioid receptor by displacement of [3H]NAL at 100 nM from rat brain homogenates; assay type: tissue-based
Mu-type opioid receptor [6] = molecular target: T1, Mu-type opioid receptor; assay: Binding affinity towards mu-opioid receptor by displacement of [3H]NAL at 10 nM from rat brain homogenates; assay type: tissue-based
[7] = molecular target: Kappa-type opioid receptor (Cavia porcellus, UniProt P41144); assay: Binding affinity towards kappa-opioid receptor by displacement of [3H]-EKC at from guinea pig cortical tissue
Kappa-type opioid receptor, sequence (P41144 whole entry): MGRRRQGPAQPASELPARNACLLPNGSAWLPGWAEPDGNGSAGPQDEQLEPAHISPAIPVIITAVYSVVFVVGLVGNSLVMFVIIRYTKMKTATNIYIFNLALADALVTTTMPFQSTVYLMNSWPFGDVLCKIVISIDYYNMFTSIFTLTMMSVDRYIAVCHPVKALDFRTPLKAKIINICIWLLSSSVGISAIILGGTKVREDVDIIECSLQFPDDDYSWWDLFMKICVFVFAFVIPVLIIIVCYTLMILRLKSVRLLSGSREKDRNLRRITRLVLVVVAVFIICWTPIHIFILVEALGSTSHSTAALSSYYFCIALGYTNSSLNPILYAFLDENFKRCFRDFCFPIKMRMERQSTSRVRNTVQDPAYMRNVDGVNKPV

Kappa-type opioid receptor (Mus musculus), sequence (P33534 whole entry): as the sequence (P34975 whole entry) above, with E11D, A17S, P51S, V308A counted along it

Compound	AD50 [1] [mg/kg]	AD50 [2] [mg/kg]	Ki (Mu-type opioid receptor [3]) [nM]	AD50 [4] [mg/kg]	Ki (Mu-type opioid receptor [5]) [nM]	Ki (Mu-type opioid receptor [6]) [nM]	Ki [7] [nM]
C[C@H]1CN(CCc2ccccc2Cl)CC[C@@]1(C)c1cccc(O)c1	0.51	3.4	3.5	0.31	–	–	–
Cc1ccc(CCN2CC[C@@](C)(c3cccc(O)c3)[C@@H](C)C2)cc1	> 1.25	11	–	> 1.25	95	52	–
C[C@H]1CN(CCCc2cccs2)CC[C@@]1(C)c1cccc(O)c1 (stereo in doubt; 42) [listing 1 of 2 here]	0.25	–	–	0.03	–	–	–
C[C@H]1CN(CC2CC2)CC[C@@]1(C)c1cccc(O)c1	6.1	–	21	1.3	–	–	–
C[C@H]1CN(CCc2ccccc2)CC[C@@]1(C)c1cccc(O)c1	1.4	1.8	–	0.16	–	–	–
C[C@H]1CN(CCc2ccncc2)CC[C@@]1(C)c1cccc(O)c1	> 1.25	14	–	> 1.25	99	54	–
C[C@H]1CN(CCCCc2cccs2)CC[C@@]1(C)c1cccc(O)c1	0.43	3.3	–	0.16	69	23	–
C[C@H]1CN(CCC(=O)c2ccccc2)CC[C@@]1(C)c1cccc(O)c1 (stereo in doubt; 6) [listing 1 of 2 here]	4.5	3.2	–	0.14	–	–	–
C[C@H]1CN(CCOc2ccccc2)CC[C@@]1(C)c1cccc(O)c1	> 40	3	1.3	0.14	–	–	57
C[C@H]1CN(C)CC[C@@]1(C)c1cccc(O)c1	–	> 10	80	0.74	–	–	833
Cc1ccccc1CCCN1CC[C@@](C)(c2cccc(O)c2)[C@@H](C)C1	0.09	1.4	0.62	0.05	–	–	8.9
C[C@H]1CN(CCCOc2ccccc2)CC[C@@]1(C)c1cccc(O)c1	> 1.25	8.4	1	> 1.25	–	–	61
C[C@@H]1CN(CCC(=O)c2ccccc2)CC[C@]1(C)c1cccc(O)c1	–	–	12	–	–	–	318
C[C@H]1CN(Cc2ccoc2)CC[C@@]1(C)c1cccc(O)c1	0.71	3.8	–	0.4	100	82	–
COc1ccccc1CCCN1CC[C@@](C)(c2cccc(O)c2)[C@@H](C)C1	> 0.64	2.2	0.95	0.18	–	–	–
CCN1CC[C@@](C)(c2cccc(O)c2)[C@@H](C)C1	> 1.25	–	52	> 1.25	–	–	18
C[C@H]1CN(CCC(=O)c2cccs2)CC[C@@]1(C)c1cccc(O)c1	–	–	1.5	–	–	–	15
C[C@H]1CN(CCCc2cccc(Cl)c2)CC[C@@]1(C)c1cccc(O)c1	> 1.25	11	–	0.76	100	89	–
C[C@H]1CN(CCC(=O)c2ccccc2)CC[C@@]1(C)c1cccc(O)c1 (stereo in doubt; 8)	–	–	3.6	–	–	–	163
CC(CCCN1CC[C@@](C)(c2cccc(O)c2)[C@@H](C)C1)c1ccccc1 (some centres undefined)	0.91	8.4	–	0.25	100	63	–
C[C@H]1CN(CCCc2cccs2)CC[C@@]1(C)c1cccc(O)c1 (stereo in doubt; 42) [listing 2 of 2 here]	–	–	0.2	–	–	–	3.3
Cc1cccc(CCN2CC[C@@](C)(c3cccc(O)c3)[C@@H](C)C2)c1	0.95	5.7	–	0.27	100	83	–
C[C@H]1CN(CCCc2ccccc2)CC[C@@]1(C)c1cccc(O)c1	–	1.1	0.69	2.4	–	–	15

Compound	AD50 [1] [mg/kg]	AD50 [2] [mg/kg]	Ki (Mu-type opioid receptor [3]) [nM]	AD50 [4] [mg/kg]	Ki (Mu-type opioid receptor [5]) [nM]	Ki (Mu-type opioid receptor [6]) [nM]	Ki [7] [nM]
C[C@H]1CN(CCc2cccc3ccccc23)CC[C@@]1(C)c1cccc(O)c1	0.51	> 5	–	0.08	–	1.1	–
C[C@H]1CN(CCc2cccc(F)c2)CC[C@@]1(C)c1cccc(O)c1	0.84	1.4	–	0.14	–	3.2	–
CCCCCCCN1CC[C@@](C)(c2cccc(O)c2)[C@@H](C)C1	–	–	0.62	–	–	–	–
C[C@@H]1CN(CCCc2cccs2)CC[C@]1(C)c1cccc(O)c1	–	–	1.8	–	–	–	13
C[C@H]1CN(Cc2ccco2)CC[C@@]1(C)c1cccc(O)c1	1.35	–	5.8	0.71	–	–	71
Cc1cccc(CCCN2CC[C@@](C)(c3cccc(O)c3)[C@@H](C)C2)c1	> 0.32	10	2.8	> 1.25	–	–	–
CCCCCN1CC[C@@](C)(c2cccc(O)c2)[C@@H](C)C1	–	0.69	4.3	0.37	–	–	–
C=CCN1CC[C@@](C)(c2cccc(O)c2)[C@@H](C)C1	> 10	–	16	1.3	–	–	313
C[C@H]1CN(CCC(O)c2ccccc2)CC[C@@]1(C)c1cccc(O)c1 (some centres undefined)	–	–	0.96	–	–	–	12.5
C[C@H]1CN(CC(O)Cc2ccccc2)CC[C@@]1(C)c1cccc(O)c1 (some centres undefined)	0.85	3.7	–	0.27	100	88	–
C[C@H]1CN(CC2CCCO2)CC[C@@]1(C)c1cccc(O)c1 (some centres undefined)	0.75	3.2	–	0.6	60	26	–
C[C@H]1CN(CCc2cccs2)CC[C@@]1(C)c1cccc(O)c1	0.25	3.8	5.3	0.25	–	–	–
C[C@H]1CN(CCCCc2ccccc2)CC[C@@]1(C)c1cccc(O)c1	> 1.25	4.1	2	0.28	–	–	–
C[C@H]1CN(CCCc2ccsc2)CC[C@@]1(C)c1cccc(O)c1	–	–	–	–	–	0.26	10
C[C@H]1CN(CCCc2cccs2)CC[C@@]1(C)c1cccc(O)c1 (stereo in doubt; 41) [listing 1 of 2 here]	–	–	0.56	–	–	–	6.1
C[C@H]1CN(CCc2cccc(Cl)c2)CC[C@@]1(C)c1cccc(O)c1	0.38	3.6	0.3	0.44	–	–	–
C[C@H]1CN(Cc2ccccc2)CC[C@@]1(C)c1cccc(O)c1	0.45	2.5	–	0.29	89	65	–
C[C@H]1CN(CCCc2cccs2)CC[C@@]1(C)c1cccc(O)c1 (stereo in doubt; 41) [listing 2 of 2 here]	0.3	–	–	–	–	–	–
CCCCCCN1CC[C@@](C)(c2cccc(O)c2)[C@@H](C)C1	0.11	0.7	0.29	0.052	–	–	–
C[C@H]1CN(CCCc2ccco2)CC[C@@]1(C)c1cccc(O)c1	0.26	–	1.4	0.08	–	–	14
C[C@H]1CN(CCC(O)c2cccs2)CC[C@@]1(C)c1cccc(O)c1 (some centres undefined)	0.14	1.4	0.5	0.07	–	–	11.7
C[C@H]1CN(CCC(=O)c2ccccc2)CC[C@@]1(C)c1cccc(O)c1 (stereo in doubt; 6) [listing 2 of 2 here]	–	–	5.4	–	–	–	208
